HCV NS3 hel inh: HCV NS3 helicase inhibition. NS3 helicase DNA unwinding, Cy5 molecular beacon fluorescence. inhibition, % at 10.9 µM. hit rate 0.56% among 290,000. AID 1800;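 active = inhibition above the mean of all tested compounds plus 3 SD, set per campaign, cut at about 35% in these data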
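Material: hepatitis C virus NS3 helicase domain fragment enzyme; measured by: Cy5 fluorescence, 0 and 60 min reads; control set: DMSO and thioflavine S; incubation: 60 min unwinding reaction at 25 °C after ATP addition; read-out basis: % inhibition from 60/0 min fluorescence ratio, DMSO 0%, thioflavine S 100%; repeats: singlicate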
Casp6 inh: inhibitors of human caspase-6. inhibition, % at 12.5 µM. P55212. hit rate 0.53% among 350,000. purified caspase-6, Z-VEID-R110 cleavage fluorescence. AID 686996;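 active = mean inhibition across replicates at least about 35%, with every replicate also reaching that limit, limit read from the data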
Target sequence (P55212 24-179 limits assumed): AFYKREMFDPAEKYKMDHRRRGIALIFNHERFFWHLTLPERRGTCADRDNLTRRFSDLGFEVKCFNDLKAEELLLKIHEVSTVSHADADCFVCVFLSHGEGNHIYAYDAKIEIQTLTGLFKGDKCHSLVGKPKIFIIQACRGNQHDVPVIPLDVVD
Target sequence (P55212 194-293 limits assumed): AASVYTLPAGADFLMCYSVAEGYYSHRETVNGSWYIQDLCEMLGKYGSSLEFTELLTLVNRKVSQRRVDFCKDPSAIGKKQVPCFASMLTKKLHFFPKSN
DNMT1 block: inhibitors of human DNMT1. DNMT1 molecular beacon, Hinp1I cleavage, fluorescence. inhibition (reported as % activation of signal), % at 10 µM. hit rate 0.83% among 360,000. AID 588458; in the data active = inhibition above about 50%
NSD2 HMT inh: NSD2 (human) methyltransferase inhibition; O96028; NSD2 peptide methylation, AlphaScreen, 120 min; inhibition, % at 12.5 µM; hit rate 0.54% among 310,000; in the data active = inhibition above about 50%
NS3 helicase cf: HCV NS3 helicase inhibition, confirmation assay. shares compounds with HCV NS3 hel inh. NS3 helicase DNA unwinding, Cy5 molecular beacon fluorescence. inhibition, % at 10.9 µM. hit rate 31% among 1,600;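 active = inhibition above the mean of all tested compounds plus 3 SD, cutoff set per campaign, cut at about 36% in these data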
DNA FID counter: displaces DNA intercalator in HCV helicase counter-screen; shares compounds with HCV NS3 hel inh; hit rate 4% among 1,600; inhibition, % at 7.9 µM; DNA fluorescent intercalator displacement, fluorescence; in the data active = inhibition above about 37%;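 note: higher means more displacement of ethidium bromide from the DNA hairpin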
DNMT1 interf DR: shows spectral interference in the DNMT1 beacon assay | shares compounds with DNMT1 block | 200 tested, under 10 active | IC50, µM | molecular beacon fluorescence, spectral interference counter-screen
DNMT1 confirm: DNMT1 inhibition confirmation, single concentration; shares compounds with DNMT1 block; DNMT1 molecular beacon HinP1I cleavage, fluorescence; inhibition, % at 10 µM; hit rate 8% among 2,300;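 active = average inhibition of at least 30% in the single-concentration confirmation test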
DNMT1 interf: beacon fluorescence artifact counter-screen. activation (fluorescence interference), % at 10 µM. hit rate 1% among 2,300. DNMT1 molecular beacon spectral interference counterscreen, fluorescence 485/520. shares compounds with DNMT1 block;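 active = activation of at least 30% at 10 µM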;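 note: DNMT1 catalytic domain with a HinP1I cleavage step and a FAM/dabcyl DNA beacon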
AlphaScreen art: interferes with AlphaScreen signal, flagging NSD2 false positives; AC35, µM (highest dose often 10 µM); AlphaScreen artifact counterscreen, preloaded methylated H4 peptide; shares compounds with NSD2 HMT inh; hit rate 9.4% among 1,500; AID 1053174
Large screens that a line does not name were inactive (follow-up assays come after a bar, where shown). Rows were chosen to be rich in hits. Some 1.5% of all compounds tested hit in one or more screens of this group. Unless noted, the rule behind the calls is not given here.

Cc1ccccc1-n1c(C)cc(/C=C2/C(=O)NC(=O)N(Cc3ccco3)C2=O)c1C	HCV NS3 hel inh 40 | NS3 helicase cf inactive | DNA FID counter inactive
Cc1ccc(N2C(=O)NC(=O)/C(=C\C=C\c3ccco3)C2=O)cc1	HCV NS3 hel inh 42, NSD2 HMT inh 76 | NS3 helicase cf 39 | DNA FID counter inactive | AlphaScreen art inactive
Cc1ccc(-c2nc(N(C)C3CCN(C)CC3)c3ccccc3n2)cc1	HCV NS3 hel inh 38 (no result: Casp6 inh, NSD2 HMT inh) | NS3 helicase cf inactive | DNA FID counter 84
CN1CCN(c2ccc(/C=C3\C(=O)NC(=S)N(c4cccc(Br)c4)C3=O)o2)CC1	none (no result: Casp6 inh)
CN(C)CCN=Cc1c(O)n(Cc2ccco2)c(=O)[nH]c1=O	none (no result: Casp6 inh)
Cc1ccc(-n2c(C)cc(/C=C3/C(=O)NC(=O)N(Cc4ccco4)C3=O)c2C)cc1	HCV NS3 hel inh 63 (no result: Casp6 inh) | NS3 helicase cf inactive | DNA FID counter inactive
O=C1CNC[C@@H]2[C@@H](c3ccc(Br)cc3)[C@@H](CO)N12	none (no result: HCV NS3 hel inh, DNMT1 block, NSD2 HMT inh)
CCc1ccc(N2C(=O)NC(=O)/C(=C\c3cc(C)n(-c4cc(C(=O)O)cc(C(=O)O)c4)c3C)C2=O)cc1	HCV NS3 hel inh 40, DNMT1 block 73 | NS3 helicase cf inactive | DNA FID counter inactive | DNMT1 confirm inactive | DNMT1 interf inactive
O=C(O)[C@@H]1[C@@H](CO)[C@@H]2Cn3c(ccc(-c4cncnc4)c3=O)[C@H]1N2C(=O)NC1CCCC1	none (no result: HCV NS3 hel inh, DNMT1 block, NSD2 HMT inh)
COc1ccc(C#Cc2ccc([C@H]3[C@H](CO)N4CCCCN(C(=O)Cc5ccncc5)C[C@@H]34)cc2)cc1	none (no result: HCV NS3 hel inh, DNMT1 block, NSD2 HMT inh)
CN1C(=O)N(C)C(=O)C2(Cc3cc(N)ccc3N3CCN(c4ccccc4F)CC32)C1=O (stereo not drawn)	none (no result: Casp6 inh, DNMT1 block, NSD2 HMT inh)
O=C(O)Cn1cc(C=C2C(=O)NC(=O)NC2=O)c2ccccc21	none
CCOC(=O)c1c(-n2c(C)cc(/C=C3\C(=O)NC(=O)N(C)C3=O)c2C)sc2c1CCCC2	none (no result: Casp6 inh)
COc1cccc(CN2CC3(C2)[C@H](c2ccccc2)[C@H](CO)N3C(=O)Cc2ccccc2)c1	none (no result: HCV NS3 hel inh, DNMT1 block, NSD2 HMT inh)
Cc1cc(/C=C2\C(=O)NC(=O)N(c3ccc(Cl)cc3)C2=O)c(C)n1-c1sc2c(c1C#N)CCCC2	DNMT1 block 79 | DNMT1 interf DR inactive | DNMT1 confirm 32 | DNMT1 interf inactive
Cc1ccc(-n2c(C)cc(/C=C3/C(=O)NC(=O)N(C)C3=O)c2C)cc1	none (no result: Casp6 inh)
Cc1ccc(/C=C2\C(=O)NC(=S)N(c3cccc(F)c3)C2=O)o1	HCV NS3 hel inh 37, Casp6 inh 48, DNMT1 block 72 (no result: NSD2 HMT inh) | NS3 helicase cf 65 | DNA FID counter inactive | DNMT1 confirm inactive | DNMT1 interf inactive
CN(C)c1ccc(/C=C2\C(=O)NC(=O)N(Cc3ccc(F)cc3)C2=O)cc1	none
O=C1NC(=O)N(c2ccccc2)C(=O)/C1=C/C=C/c1ccco1	HCV NS3 hel inh 45, DNMT1 block 65 (no result: NSD2 HMT inh) | NS3 helicase cf inactive | DNA FID counter inactive | DNMT1 confirm inactive | DNMT1 interf inactive
O=C1NC(=O)N(Cc2ccc(F)cc2)C(=O)/C1=C\c1ccoc1	Casp6 inh 47, DNMT1 block 88 | DNMT1 confirm inactive | DNMT1 interf inactive
Cc1c(OC(=O)N(C)C)ccc2c1O/C(=C\c1ccco1)C2=O	HCV NS3 hel inh 59 | NS3 helicase cf inactive | DNA FID counter inactive
O=C(O)CC1OCC=C2CN3CCC45C6=CC(=O)C(=O)C([N+](=O)[O-])=C6NC4C1C2CC35 (stereo not drawn)	DNMT1 block 58 (no result: Casp6 inh) | NS3 helicase cf inactive | DNA FID counter inactive
O=C(O)Cn1cc(/C=C2\C(=O)NC(=O)N(c3ccc(Cl)cc3)C2=O)c2ccccc21	DNMT1 block 67 | DNMT1 confirm inactive | DNMT1 interf inactive
CCOc1ccc(N2C(=O)/C(=C/c3ccc(C)o3)C(=O)NC2=S)cc1	HCV NS3 hel inh 49, DNMT1 block 50 | NS3 helicase cf 70 | DNA FID counter inactive
CCN1C(=O)N(CC)C(=O)C2(Cc3ccccc3N3CCN(c4ccccc4)CC32)C1=O (stereo not drawn)	HCV NS3 hel inh 45 | NS3 helicase cf inactive | DNA FID counter inactive
CCOc1ccc(N2C(=O)NC(=O)/C(=C\c3ccc(N4CCCCC4)o3)C2=O)cc1	none (no result: Casp6 inh)
N#Cc1cccc(-c2ccc([C@@H]3[C@@H](CO)N4CCCCN(C(=O)Cc5ccccc5)C[C@H]34)cc2)c1	none (no result: HCV NS3 hel inh, DNMT1 block, NSD2 HMT inh)
O=C1NC(=O)C(=Cc2ccc(-c3ccc(S(=O)(=O)N4CCOCC4)cc3)o2)C(=O)N1	HCV NS3 hel inh 42 (no result: NSD2 HMT inh) | NS3 helicase cf inactive | DNA FID counter inactive
CCCN1[C@@H]2c3cccc(=O)n3C[C@H]1[C@H](CO)[C@H]2C(=O)N(C)C	none (no result: HCV NS3 hel inh, DNMT1 block, NSD2 HMT inh)
COc1cccc(-c2ccc([C@@H]3[C@H](CO)N4CCCCN(C(=O)Cc5ccncc5)C[C@@H]34)cc2)c1	none (no result: HCV NS3 hel inh, DNMT1 block, NSD2 HMT inh)
CN1CCC(N(C)c2ncnc3ccc(Br)cc23)CC1	none (no result: Casp6 inh, NSD2 HMT inh)
COc1ccc(CN2C(=O)NC(=O)/C(=C/c3ccc([N+](=O)[O-])o3)C2=O)cc1	none (no result: Casp6 inh, DNMT1 block, NSD2 HMT inh)

Assay outcomes deposited in PubChem by several laboratories.
